Measurements published in ChEMBL document CHEMBL1132984 (J Med Chem, 2000).

Legend:
Format in all cases: functional
Rattus norvegicus [1] = organism: Rattus norvegicus; test: In vitro inhibitory concentration that relaxes KCL induced contraction in rat detrusor strips by 50%
How it was run: (§1)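 Female Sprague-Dawley rat (250-350 g) detrusor strips, 4-5 mm by 10 mm, pretensioned 0.25-0.5 g in a tissue bath and contracted with an additional 15 mM KCl. Compounds added as cumulative concentrations to steady state. Contractility measured as 5 min area under the contraction curve per concentration; IC50 is the concentration relaxing KCl-induced contraction by 50%. Glyburide added at end.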

Rattus norvegicus [2] = organism: Rattus norvegicus; test: In vitro inhibitory concentration that relaxes KCL induced contraction in rat detrusor strips by 50%; NE=no effect; how it was run: as §1
Rattus norvegicus [3] = organism: Rattus norvegicus; test: In vitro inhibitory concentration that relaxes KCL induced contraction in rat detrusor strips by 50%; contracted; how it was run: as §1
Rattus norvegicus [4] = test: Compound was evaluated in vivo for the % change in the frequency of spontaneous bladder contractions in the rat after oral administration of a dose of 10 mg/kg
Rattus norvegicus [5] = test: compound was evaluated in vivo for maximum % change in MAP in normotensive rat model after oral administration of a dose of 10 mg/kg
How it was run: (§2)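 Normotensive rats given test compound orally in a separate group from the efficacy animals. Mean arterial pressure and heart rate recorded after dosing, with maximum % change in MAP from initial values reported. ED20 is the oral dose causing a 20% drop in MAP.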

Rattus norvegicus [6] = test: compound was evaluated in vivo for maximum % change in MAP in normotensive rat model after oral administration of a dose of 30 mg/kg; how it was run: as §2
[7] = Selectivity ratio of MAP ED20/bladder ED50
How it was run: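 Ratio of the oral ED20 for a 20% MAP drop in normotensive rats to the oral ED50 for a 50% reduction in spontaneous bladder contraction frequency in the urethral-obstructed rat instability model.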

Rattus norvegicus [8] = test: Effective dose in vivo for reduction in the frequency of spontaneous bladder contractions in the rat oral administration
Rattus norvegicus [9] = test: Effective dose in vivo for reduction in MAP in normotensive rat model after oral administration; how it was run: as §2

| Structure (SMILES) | IC50 (Rattus norvegicus [1]; Rattus norvegicus) | also measured |
| --- | --- | --- |
| CC(/N=c1\c(O)c(O)\c1=N/c1cccc2cccnc12)C(C)(C)C (stereo not given) | 8.1 µM |  |
| CC(/N=c1\c(O)c(O)\c1=N/c1ccc(C#N)cc1)c1ccc(F)cc1 (stereo not given) |  | IC50 (Rattus norvegicus [2]): Not Active |
| CC(/N=c1\c(O)c(O)\c1=N/c1ccncc1)C(C)(C)C (stereo not given) | 1.36 µM |  |
| CC(C)C(C)/N=c1\c(O)c(O)\c1=N/c1ccc(C#N)cc1 (stereo not given) | 1.9 µM |  |
| CC(/N=c1\c(O)c(O)\c1=N/c1ccccc1C#N)C(C)(C)C (stereo not given) | > 30 µM |  |
| CC(/N=c1\c(O)c(O)\c1=N/c1ccc(C#N)cc1)c1ccc([N+](=O)[O-])cc1 (stereo not given) |  | IC50 (Rattus norvegicus [2]): Not Active |
| CC(/N=c1\c(O)c(O)\c1=N/c1ccc(S(C)(=O)=O)cc1)C(C)(C)C (stereo not given) | > 30 µM |  |
| CSc1ccc(Nc2c(NC(C)C(C)(C)C)c(=O)c2=O)cc1 (stereo not given) | > 30 µM |  |
| CC(C)(/N=c1\c(O)c(O)\c1=N/c1ccc(C#N)cc1)c1ccccc1 | > 30 µM |  |
| CC(/N=c1\c(O)c(O)\c1=N/c1ccc(-n2ccnc2)cc1)C(C)(C)C (stereo not given) | > 30 µM |  |
| CCC(C)(C)/N=c1\c(O)c(O)\c1=N/c1ccc(C#N)cc1 | > 30 µM |  |
| CC(/N=c1\c(O)c(O)\c1=N/c1ccc(CC#N)cc1)C(C)(C)C (stereo not given) | 0.34 µM |  |
| CC(/N=c1\c(O)c(O)\c1=N/c1ccccc1)C(C)(C)C (stereo not given) | 5.4 µM |  |
| N#Cc1ccc(Nc2c(NC3CCCCCC3)c(=O)c2=O)cc1 |  | IC50 (Rattus norvegicus [3]): contracted |
| C[C@@H](/N=c1\c(O)c(O)\c1=N/c1ccc(C#N)cc1Cl)C(C)(C)C | 0.041 µM |  |
| COc1ccc(Nc2c(NC(C)C(C)(C)C)c(=O)c2=O)cc1 (stereo not given) | 2.4 µM |  |
| Cc1cc(/N=c2\c(O)c(O)\c2=N/[C@H](C)C(C)(C)C)ccc1C#N | 0.63 µM |  |
| CC(/N=c1\c(O)c(O)\c1=N/c1ccc(C#N)cc1)c1ccc(OC(F)(F)F)cc1 (stereo not given) | > 30 µM |  |
| C[C@@H](/N=c1\c(O)c(O)\c1=N/c1ccc2c[nH]nc2c1)C(C)(C)C | 4.6 µM |  |
| CC(C)(C)/N=c1\c(O)c(O)\c1=N/c1ccc2ncccc2c1 | > 30 µM |  |
| N#Cc1ccc(Nc2c(NC3CCCCC3)c(=O)c2=O)cc1 | > 30 µM |  |

| Structure (SMILES) | IC50 (Rattus norvegicus [1]; Rattus norvegicus) | also measured |
| --- | --- | --- |
| CC(/N=c1\c(O)c(O)\c1=N/c1cnc2ccccc2c1)C(C)(C)C (stereo not given) | > 30 µM |  |
| CC(/N=c1\c(O)c(O)\c1=N/c1ccc(S(N)(=O)=O)cc1)C(C)(C)C (stereo not given) | > 30 µM |  |
| CCC(C)/N=c1\c(O)c(O)\c1=N/c1ccc(C#N)cc1 (stereo not given) | 2.1 µM |  |
| COC(=O)c1ccc(Nc2c(NC(C)C(C)(C)C)c(=O)c2=O)cc1 (stereo not given) | > 30 µM |  |
| CC(C)(C)/N=c1\c(O)c(O)\c1=N/c1cccnc1Cl | 1.77 µM |  |
| C[C@@H](/N=c1\c(O)c(O)\c1=N/c1cccnc1)C(C)(C)C | 1.9 µM |  |
| C[C@@H](/N=c1\c(O)c(O)\c1=N/c1ccncc1)C(C)(C)C | 1.68 µM |  |
| CC(C)(C)/N=c1\c(O)c(O)\c1=N/c1cccnc1 | 2.8 µM |  |
| CC(C)/N=c1\c(O)c(O)\c1=N/c1ccc(C#N)cc1 | 13.7 µM |  |
| CC(/N=c1\c(O)c(O)\c1=N/c1ccc(C(F)(F)F)cc1)C(C)(C)C (stereo not given) | > 30 µM |  |
| C[C@@H](/N=c1\c(O)c(O)\c1=N/c1ccc2[nH]ncc2c1)C(C)(C)C | 0.74 µM |  |
| CC(C)(C)/N=c1\c(O)c(O)\c1=N/c1cnc2ccccc2c1 | > 30 µM |  |
| COc1cc(/N=c2\c(O)c(O)\c2=N/C(C)C(C)(C)C)c2ncccc2c1 (stereo not given) | > 30 µM |  |
| N#Cc1ccc(Nc2c(NC(c3ccccc3)C(F)(F)F)c(=O)c2=O)cc1 (stereo not given) | 4 µM |  |
| CC(/N=C(\NC#N)Nc1ccc(C#N)cc1)C(C)(C)C (stereo not given) | 0.19 µM | Change (Rattus norvegicus [4]): -27%; Change (Rattus norvegicus [5]): -19% |
| N#Cc1ccc(Nc2c(NCc3ccccc3)c(=O)c2=O)cc1 | > 30 µM |  |
| CC(C)(C)/N=c1\c(O)c(O)\c1=N/c1cccc2cnccc12 | 1.84 µM |  |
| N#Cc1ccc(/N=c2\c(O)c(O)\c2=N/C(CO)c2ccccc2)cc1 (stereo not given) | 14.3 µM |  |
| CC(/N=c1\c(O)c(O)\c1=N/c1ccc(-c2ccccc2)cc1)C(C)(C)C (stereo not given) | > 30 µM |  |
| CCc1cc(Nc2c(N[C@H](C)C(C)(C)C)c(=O)c2=O)ccc1C#N | 17.6 µM |  |
| C[C@@H](/N=c1\c(O)c(O)\c1=N/c1ccc(C#N)cc1O)C(C)(C)C | 6.05 µM |  |

| Structure (SMILES) | IC50 (Rattus norvegicus [1]; Rattus norvegicus) | also measured |
| --- | --- | --- |
| CC(=O)c1ccc(/N=c2\c(O)c(O)\c2=N/C(C)C(C)(C)C)cc1 (stereo not given) | 21.2 µM |  |
| CC(/N=c1\c(O)c(O)\c1=N/c1ccc(C#N)cc1)C(C)(C)C (stereo not given) | 0.52 µM | Change (Rattus norvegicus [4]): -83%; Change (Rattus norvegicus [6]): 8% |
| C[C@@H](/N=c1\c(O)c(O)\c1=N/c1ccc(C#N)c(O)c1)C(C)(C)C |  | IC50 (Rattus norvegicus [2]): Not Active |
| CCCCCCC/N=c1\c(O)c(O)\c1=N/c1ccc(C#N)cc1 | > 30 µM |  |
| Nc1c(Nc2cccnc2)c(=O)c1=O | > 30 µM |  |
| C[C@@H](/N=c1\c(O)c(O)\c1=N/c1ccc(C#N)c(Cl)c1)C(C)(C)C | 4.3 µM |  |
| CC(/N=c1\c(O)c(O)\c1=N/c1ccc(OC(F)(F)F)cc1)C(C)(C)C (stereo not given) | > 30 µM |  |
| CCCc1cc(C#N)ccc1/N=c1\c(O)c(O)\c1=N/[C@H](C)C(C)(C)C | 23.1 µM |  |
| CC(/N=c1\c(O)c(O)\c1=N/c1cccnc1)C(C)(C)C (stereo not given) | 1.95 µM |  |
| CCc1cc(C#N)ccc1Nc1c(N[C@H](C)C(C)(C)C)c(=O)c1=O | 0.09 µM | Ratio [7]: 17.7; ED50 (Rattus norvegicus [8]): 0.13 mg/kg; ED20 (Rattus norvegicus [9]): 2.3 mg/kg |
| CC[C@@H](/N=c1\c(O)c(O)\c1=N/c1ccc(C#N)cc1)c1ccccc1 | 22.5 µM |  |
| C[C@@H](/N=c1\c(O)c(O)\c1=N/c1ccc(C#N)cc1)C1CCCCC1 | 2.6 µM |  |
| C[C@@H](/N=c1\c(O)c(O)\c1=N/c1ccc(C#N)cc1)c1ccccc1 | 0.056 µM |  |
| C[C@H](/N=c1\c(O)c(O)\c1=N/c1ccc(C#N)cc1)c1ccccc1 | > 30 µM |  |
| CC[C@H](/N=c1\c(O)c(O)\c1=N/c1ccc(C#N)cc1)c1ccccc1 | > 30 µM |  |
| C[C@H](/N=c1\c(O)c(O)\c1=N/c1ccc(C#N)cc1)C1CCCCC1 | > 30 µM |  |
| Cc1cc(C#N)ccc1/N=c1\c(O)c(O)\c1=N/[C@H](C)C(C)(C)C | 1.08 µM |  |
| C[C@@H](/N=c1\c(O)c(O)\c1=N/c1ccc(C#N)cc1C(=O)c1ccccc1)C(C)(C)C | 4.78 µM |  |
| C[C@@H](/N=c1\c(O)c(O)\c1=N/c1ccc(C#N)c2c1CCCC2)C(C)(C)C | 0.67 µM |  |
| COc1cc(C#N)ccc1/N=c1\c(O)c(O)\c1=N/[C@H](C)C(C)(C)C | 0.29 µM |  |
| CC(/N=c1\c(O)c(O)\c1=N/c1ccccn1)C(C)(C)C (stereo not given) |  | IC50 (Rattus norvegicus [3]): contracted |

| Structure (SMILES) | IC50 (Rattus norvegicus [1]; Rattus norvegicus) | also measured |
| --- | --- | --- |
| COc1ncccc1/N=c1\c(O)c(O)\c1=N/C(C)(C)C | 2.56 µM |  |
| CC(/N=c1\c(O)c(O)\c1=N/c1cncc(Br)c1)C(C)(C)C (stereo not given) | 11.7 µM |  |
| C[C@@H](/N=c1\c(O)c(O)\c1=N/c1ccc(C#N)cc1Br)C(C)(C)C | 0.075 µM |  |
| Cc1ccc(C(C)/N=c2\c(O)c(O)\c2=N/c2ccc(C#N)cc2)cc1 (stereo not given) | > 30 µM |  |
| CC(/N=c1\c(O)c(O)\c1=N/c1ccc(Br)cc1)C(C)(C)C (stereo not given) | 1.26 µM |  |
| CC(C)(C)/N=c1\c(O)c(O)\c1=N/c1ccc(C#N)cc1 | 0.56 µM |  |
| CC1(C)Oc2ccc(OC(F)(F)F)cc2[C@@H](N2Cc3ccccc3C2=O)[C@@H]1O |  | Ratio [7]: 0.7; ED50 (Rattus norvegicus [8]): 0.3 mg/kg; ED20 (Rattus norvegicus [9]): 0.2 mg/kg |
| COc1ccc(C(C)/N=c2\c(O)c(O)\c2=N/c2ccc(C#N)cc2)cc1 (stereo not given) |  | IC50 (Rattus norvegicus [3]): contracted |
| CC(/N=c1\c(O)c(O)\c1=N/c1cccnc1O)C(C)(C)C (stereo not given) | > 30 µM |  |
| CC(/N=c1\c(O)c(O)\c1=N/c1cccc(C#N)c1)C(C)(C)C (stereo not given) | 3.05 µM |  |
| C/N=c1\c(O)c(O)\c1=N/c1ccc(C#N)cc1 | > 30 µM |  |
| CC(C)(C)C/N=c1\c(O)c(O)\c1=N/c1ccc(C#N)cc1 | > 30 µM |  |
| CCC(CC)/N=c1\c(O)c(O)\c1=N/c1ccc(C#N)cc1 | 3.34 µM |  |
| N#Cc1ccc(Nc2c(NC3CCCC3)c(=O)c2=O)cc1 | 11.5 µM |  |
| CC(N/C(=N\C#N)Nc1ccncc1)C(C)(C)C (single isomer, unassigned; (+)) [PINACIDIL ANHYDROUS] | 0.63 µM |  |
| C[C@@H](/N=c1\c(O)c(O)\c1=N/c1ccc(C#N)cc1)C(C)(C)C (stereo in doubt; 42) |  | IC50 (Rattus norvegicus [1]): 0.37 µM |
| C[C@@H](/N=c1\c(O)c(O)\c1=N/c1ccc(C#N)cc1)C(C)(C)C (stereo in doubt; 43) |  | IC50 (Rattus norvegicus [1]): 24.3 µM |
| N#Cc1ccc(Nc2c(NC3CC4CCC3C4)c(=O)c2=O)cc1 (stereo in doubt; 57) |  | IC50 (Rattus norvegicus [1]): 3.35 µM |
| N#Cc1ccc(Nc2c(NC3CC4CCC3C4)c(=O)c2=O)cc1 (stereo in doubt; 58) |  | IC50 (Rattus norvegicus [1]): > 30 µM |
| C[C@](O)(C(=O)Nc1ccc(C(=O)c2ccccc2)cc1)C(F)(F)F [ZD-6169] | 0.93 µM | Ratio [7]: 2.9; ED50 (Rattus norvegicus [8]): 2.4 mg/kg; ED20 (Rattus norvegicus [9]): 6.96 mg/kg |
